Published values collected from several papers.
Read-out: cell growth or viability

`CC(=O)c1nn(-c2ccccc2Cl)/c(=N/N=C(\C)c2ccc(NC(=O)c3ccccc3)cc2)s1` gave a viability of 5.95% (HepG2; MTT; 0.625 µM).
The EC50 of `CNc1ncc2c(/C=C/C(=O)N3CCC(OC)CC3)nn(Cc3ccccc3C(F)(F)F)c2n1` is reported as 11.4 µM (OE33; resazurin; 5 days).
`CCOC(=O)c1nn(-c2cccc(Cl)c2)/c(=N/N=C(\C)c2ccc(NC(=O)c3ccc(Cl)cc3)cc2)s1` gave a viability of 24.6% (HepG2; MTT; 0.156 µM).
`CNc1ncc2c(/C=C/C(=O)N3CCC(OC)CC3)nn(CC(OC)OC)c2n1` has an EC50 of > 30 µM (OE33; resazurin; 5 days).
For `CC(=NNC(=O)c1cccnc1)c1ccc(Nc2nnc(-c3ccc(Cl)cc3)c3ccccc23)cc1`, the cell death was 96.8% (HepG2; MTT; 5 µM).
`CC(C)(C)c1cnc(CSc2cnc(NC(=O)C3CCN(CCCCSc4cccc5c4C(=O)N(C4CCC(=O)NC4=O)C5=O)CC3)s2)o1` (centres unmarked) has a viability of 36.9% (HH; CCK-8; 0.15 µM).
`COC1CCN(C(=O)/C=C/c2nn(CC3CCCC3)c3ncnc(N)c23)CC1` has an EC50 of > 30 µM (OE33; resazurin; 5 days).
`CC(C)(C)c1cnc(CSc2cnc(NC(=O)C3CCN(CCCCCCCSc4cccc5c4C(=O)N(C4CCC(=O)NC4=O)C5=O)CC3)s2)o1` (centres unmarked) gave a viability of 0% (HH; CCK-8; 0.5 µM).
`CNc1ncc2c(/C=C/C(=O)N3CCC(OC)CC3)nn(CC3OCCO3)c2n1` has an EC50 of > 30 µM (OE33; resazurin; 5 days).
`C=CC(=O)NC1CCN(c2ncc3ncnc(Nc4ccc(Oc5ccc6c(c5)ncn6C)c(C)c4)c3n2)CC1` has an EC50 of 0.325 µM (SBC-5).
`CC(=NNC(N)=S)c1ccc(Nc2nnc(-c3ccc(Cl)cc3)c3ccccc23)cc1` gave a viability of 7.32% (HepG2; MTT; 10 µM, 24 h).
The EC50 of `CNc1ncc2c(/C=C/C(=O)N3CCC(O)CC3)nn(CC3CCCC3)c2n1` is reported as > 30 µM (OE33; resazurin; 5 days).
`CC(C)(C)c1cnc(CSc2cnc(NC(=O)C3CCN(CCCCCCCCSc4cccc5c4C(=O)N(C4CCC(=O)NC4=O)C5=O)CC3)s2)o1` (centres unmarked) gave a viability of 16.5% (HH; CCK-8; 0.15 µM).
With `CC(=NNC(=O)c1ccccc1Cl)c1ccc(Nc2nnc(-c3ccc(Cl)cc3)c3ccccc23)cc1` the cell death was 19.8% (HepG2; MTT; 0.312 µM).
For `CNc1ncc2c(/C=C/C(=O)N3CCOCC3)nn(CC3CCCC3)c2n1`, the EC50 was > 30 µM (OE33; resazurin; 5 days).
`CC(=NNC(=S)Nc1ccccc1)c1ccc(Nc2nnc(-c3ccc(Cl)cc3)c3ccccc23)cc1` has a cell death of 0.861% (HepG2; MTT; 0.312 µM).
The EC50 of `CNc1ncc2c(/C=C/C(=O)N3CCC(OC)CC3)nn(Cc3ccccc3)c2n1` is reported as 7.49 µM (OE33; resazurin; 5 days).
The cell death of `O=C(Nc1ccc(Oc2nnc(-c3ccc(Cl)cc3)c3ccccc23)cc1)c1cccc([N+](=O)[O-])c1` is reported as 94.8% (HepG2; MTT; 5 µM).
For `CC(C)(C)c1cnc(CSc2cnc(NC(=O)C3CCN(C(=O)COCCOCCSc4cccc5c4C(=O)N(C4CCC(=O)NC4=O)C5=O)CC3)s2)o1` (centres unmarked), the viability was 47.3% (HH; CCK-8; 0.4 µM).
The viability of `O=C(Nc1ccc(Oc2nnc(-c3ccc(Cl)cc3)c3ccccc23)cc1)c1ccccc1` is reported as 3.4% (HepG2; MTT; 2.5 µM, 24 h).
`CNc1ncc2c(/C=C/C(=O)N3CCC(c4ccccc4)CC3)nn(CC3CCCC3)c2n1` gave an EC50 of > 30 µM (OE33; resazurin; 5 days).
For `CC(C)(C)c1cnc(CSc2cnc(NC(=O)C3CCN(C(=O)CCCSc4cccc5c4C(=O)N(C4CCC(=O)NC4=O)C5=O)CC3)s2)o1` (centres unmarked), the viability was 96.7% (HH; CCK-8; 0.2 µM).
With `CC(=O)Nc1ccc(Oc2nnc(-c3ccc(Cl)cc3)c3ccccc23)cc1` the cell death was 88.3% (HepG2; MTT; 0.625 µM).
`CC(C)(C)c1cnc(CSc2cnc(NC(=O)C3CCN(CCCCCCCCSc4cccc5c4CN(C4CCC(=O)NC4=O)C5=O)CC3)s2)o1` (centres unmarked) gave a viability of 0% (HH; CCK-8; 0.5 µM).
`CC(=NNC(=O)c1ccccc1Br)c1ccc(Nc2nnc(-c3ccc(Cl)cc3)c3ccccc23)cc1` gave a viability of 85.4% (HepG2; MTT; 0.312 µM, 24 h).
`CC(=O)c1nn(-c2ccc(C)cc2)/c(=N/N=C(\C)c2ccc(NC(=O)c3ccccc3)cc2)s1` gave a viability of 5.9% (HepG2; MTT; 1.25 µM).
